Assay outcomes as filed in PubChem BioAssay.
MT stabilizer: microtubule stabilization, imaging screen; % tubulin-high responders, % at 10 µM; HeLa tubulin immunostaining HCS, 24 h; share of cells brighter than vehicle mean+2SD; 0.83% of 200,000 active; AID 2205;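 active = plate Z-score above 3 for both tubulin-high and condensed-nucleus cell shares, with cell loss under 80%, at 10 µM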;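 note: anti alpha tubulin signal scored within the nucleus-defined area of each cell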
Ba/F3 V617F tox: loss of viability in JAK2V617F-driven Ba/F3 cells; Ba/F3 EpoR-JAK2V617F viability, ATP luminescence; inhibition, % at 5.6 µM; 1.1% of 220,000 active;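 active = inhibition above the campaign mean plus 3 SD over all tested compounds, cut at about 24% in these data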;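 note: cytokine-independent growth of Ba/F3 cells driven by EpoR plus mutant JAK2; 0% = DMSO-treated cells and 100% = JAK inhibitor I control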
bCat nuc transl: beta-catenin nuclear translocation modulation. HeLa beta-catenin nuclear translocation, immunofluorescence imaging. nuclear translocation activity, % at 5 µM. 0.3% of 190,000 active. AID 1665;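 active = nuclear translocation activity above 50% at 5 µM, with a well cell count of 50 or more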;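 note: per-cell ratio of nuclear to cytoplasmic median beta-catenin stain intensity; plate controls were DMSO negative control for no effect and GSK-3 inhibitor IX positive control for full effect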
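Assay system: human HeLa cells, native beta-catenin; doses: 5 µM primary, 0.02–20 µM confirmation; incubation: compound treatment 24 h, 37°C, 5% CO2; technique: fluorescence imaging of beta-catenin antibody stain plus DAPI; measure: % activation, nuclear-to-cytoplasmic median beta-catenin signal ratio per cell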
BaF3 parental: counter-screen for JAK2V617F inhibitors: parental Ba/F3 viability inhibitors. inhibition, % at 5.6 µM. AID 1486. CellTiter-Glo ATP luminescence. 1.1% of 220,000 active;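 active = inhibition above a per-campaign cutoff, the mean inhibition of all tested compounds plus 3 SD, cut at about 27% in these data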;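 note: 0% = DMSO wells and 100% = JAK Inhibitor I control wells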
IEC-6 tox: counter-screen for KLF5 inhibitors: cytotoxicity in IEC-6 cells; IEC-6 cytotoxicity, luminescence viability; inhibition, % at 5 µM; 0.78% of 290,000 active; AID 1825;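 note: 0% = plate median of test compound wells and 100% = cytotoxic reference compound wells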
KLF5 inhibitor: suppresses KLF5 promoter-driven expression; DLD-1 KLF5 promoter-luciferase reporter, luminescence; inhibition, % at 5 µM; 0.23% of 290,000 active;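 active = inhibition above a per-plate limit of that plate's mean compound inhibition plus 3 SD, cut at about 60% in these data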;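 note: 0% = DMSO wells and 100% = LY294002 at 200 µM; higher means less KLF5 promoter-driven luciferase light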
IEC-6 tox confirm: IEC-6 cytotoxicity, confirmation assay | shares compounds with IEC-6 tox | IEC-6 rat intestinal epithelial viability, luminescence | inhibition, % at 5 µM | 63% of 1,900 active;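 note: 0% = vehicle and 100% = reference cytotoxic drug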
* = called active by the depositor; . = no result shown. Sampled rows, rich in hits. Any-hit rate of the full collection: about 2.1%. Cut-off read from the data, not from the text of the source, unless noted: active = inhibition above about 22%; inactive = the rest.

SMILES	MT stabilizer	Ba/F3 V617F tox	bCat nuc transl	BaF3 parental	IEC-6 tox	KLF5 inhibitor	IEC-6 tox confirm
Cn1cc(Br)c(C(=O)Nc2sc3c(c2C#N)CCC3)n1	.	1.2	-2.3	0.1	3.0	-31.2	.
O=C(O)CSc1ncnc2sc3c(c12)CCC3	1.7	1.5	0.0	4.5	2.6	12.6	.
O=C(COC(=O)CCCN=C1NS(=O)(=O)c2ccccc21)NC(=O)NC1CCCC1	1.5	-0.4	-1.6	4.3	2.1	-2.9	.
CC(=O)c1ccc(C(=O)N2CCc3c([nH]c4ccccc34)C2c2cccc(C)n2)s1 (centres undefined)	.	-2.0	-1.2	-2.2	3.9	-11.0	.
COc1ccc(NC(=O)c2c(N)no[n+]2[O-])cc1	6.5	-3.6	4.3	0.4	32.7*	15.1	28.4*
Cc1ccsc1C(=O)N1CCN(c2ccccn2)CC1	.	.	.	.	5.3	-5.8	.
CC(C)C[C@H](N)c1nnc(S(=O)(=O)Cc2cccc(F)c2)o1	5.9	-2.9	2.1	1.0	-3.6	-21.0	.
Cn1ccsc1=NC(=O)c1ccc([N+](=O)[O-])o1	.	.	.	.	67.3*	-17.1	18.4
O=C(Nc1nc2ccccc2s1)c1cnccn1	1.6	-1.1	2.3	3.7	-1.2	-169.6	.
S=C(NCCc1ccccc1)Nc1ccc(Br)cn1	5.1	2.7	-2.5	4.8	8.2	-32.8	.
CC1=C([N+](=O)[O-])C(c2ccccc2)C2=C(N1)c1ccccc1C2=O (centres undefined)	9.9*	76.6*	-2.4	71.4*	47.3*	58.2	56.0*
CCOc1ccc2c(c1)C(=O)C(=O)N2CC1COc2ccccc2O1 (centres undefined)	.	.	.	.	71.6*	-5.7	14.0
CCn1c(SCC(=O)Nc2ccccc2F)nnc1-c1ccoc1C	.	.	.	.	-1.9	-8.1	.
NC(=O)N=Nc1c2[nH]c3ccccc3nc-2c2ccccc12	.	5.7	3.0	7.5	25.9*	7.6	6.6
OC(CNCc1ccccc1)COCc1ccc(Cl)cc1 (centres undefined)	2.3	0.1	-3.8	2.8	1.2	-12.0	.
Cc1ccc(NC(=O)Cn2c(=O)cnc3ccccc32)cc1S(=O)(=O)N(C)C	1.8	4.6	6.4	3.5	25.4*	5.1	3.1
C=C1C(=O)[C@@]23[C@H](O)C[C@@H]4C(C)(C)CC[C@H](O)[C@@]4(C)[C@@H]2CC[C@@H]1[C@H]3O	25.5*	97.9*	.	91.9*	65.2*	12.1	44.4*
Cc1ccnc(Nc2nc(-c3ccc(O)cc3)cs2)c1	.	.	.	.	-2.5	-136.3	.
COc1ccc(Cl)cc1NC(=O)C/C(C)=N/NC(=O)COc1ccc(C)cc1	.	.	.	.	0.7	-1.1	.
CCCNC(=S)Nc1c(C)n(C)n(-c2ccccc2)c1=O	1.6	-3.9	-0.1	4.5	-3.7	-19.9	.
COc1ccc(-c2cc(C(=O)N/N=C(\C)c3cccnc3)c3cc(C)ccc3n2)cc1OC	.	.	.	.	34.0*	-8.6	18.8
O=[N+]([O-])c1ccc(Cl)c(C2Nc3cccc4cccc(c34)N2)c1	2.3	100.1*	1.3	102.5*	69.7*	17.1	35.2*
Nc1nc(Nc2ccccc2)nc2ccccc12	1.4	11.0	-3.1	15.4	22.2*	-70.8	14.7
C(#Cc1ccc(C#CCN2CCCC2)cc1)CN1CCCC1	3.9	4.8	-0.7	8.2	1.5	-1.3	.
COc1cc(/C=N/Nc2snc(SC)c2C#N)cc(OC)c1OC	2.6	4.4	-0.2	4.7	26.2*	-6.4	49.3*
SMILES	MT stabilizer	Ba/F3 V617F tox	bCat nuc transl	BaF3 parental	IEC-6 tox	KLF5 inhibitor	IEC-6 tox confirm
CCOC(=O)Nc1nc(-c2ccccc2)c(C(=O)c2ccc(Cl)cc2)s1	9.4	72.7*	182.3*	77.4*	86.2*	59.1	57.3*
CCOc1ccccc1NC(=O)c1nc(S(=O)(=O)Cc2cccc(C)c2)ncc1Cl	.	.	.	.	72.8*	27.9	29.8*
COc1ccc(N2C(=O)C(CC(=O)Nc3ccccc3)N(CCc3ccc(OC)c(OC)c3)C2=O)cc1 (centres undefined)	2.6	0.9	0.2	6.2	-3.6	-24.7	.
O=C(CCC1CCCN(C(=O)c2ccco2)C1)NCc1ccccc1F (centres undefined)	8.0	-0.5	-1.2	5.5	-0.8	-27.6	.
O=C(Nc1ccc2c(c1)CCCN2C(=O)c1cccs1)c1c(F)cccc1Cl	.	.	.	.	-0.6	-2.9	.
Cc1cc(C)cc(NS(=O)(=O)c2ccc(-c3cnc(C4CC4)o3)cc2)c1	.	.	.	.	87.2*	59.3	50.7*
CCc1ccc2nc(SCC(=O)Nc3ccccc3N3CCOCC3)c(C#N)cc2c1	.	-2.2	19.2	-3.4	-1.5	-10.9	.
N#Cc1ccc(S(=O)(=O)Nc2ccc3ccccc3n2)cc1	.	-1.6	-2.2	-0.6	1.0	11.2	.
O=S(=O)(c1ccc2c(c1)nc(COc1ccc(Cl)cc1)n2CC1CCCO1)N1CCOCC1 (centres undefined)	2.8	33.2*	7.5	56.4*	36.7*	-15.1	-7.7
O=C(Nc1c(Cl)ccc2nsnc12)c1ccc([N+](=O)[O-])o1	.	.	.	.	94.8*	-5.0	49.5*
COc1ccc(NC(=S)NNC(=O)c2ccccc2OC(F)F)cc1	36.0*	76.5*	15.5	55.4*	38.8*	-24.5	22.6*
O=[N+]([O-])c1ccc(/C=C/c2ccc3ccccc3n2)cc1	3.5	0.9	5.5	8.9	87.6*	-95.1	66.8*
Cc1ccc(C)c(NC(=O)Cn2nnc(C(=O)NCc3ccco3)c2N)c1	.	.	.	.	24.2*	40.6	18.5
Cc1cccc(-c2nc3c(c(SCC(=O)N4CCOCC4)n2)COC(C)(C)C3)c1	.	.	.	.	-5.3	-15.7	.
Cc1ccc(C)c(NS(=O)(=O)c2ccc(-c3cnc(C4CC4)o3)cc2)c1	.	.	.	.	92.7*	60.5	62.2*
Cc1[nH]c2ccccc2c1C(C[N+](=O)[O-])c1ccco1 (centres undefined)	3.2	1.9	1.4	6.5	-2.8	3.5	.
O=C1C(Cl)=C(NCCN2CCOCC2)C(=O)c2ccccc21	.	.	.	.	32.8*	-13.4	19.2
C#Cc1ccc(CN2CCC(Oc3cc(C(=O)NC4CC4)ccc3OC)CC2)cc1	.	.	.	.	10.3	1.0	.
CSc1cccc(NS(=O)(=O)c2ccc3c(c2)CCN3C(C)=O)c1	.	.	.	.	33.4*	41.9	19.0
Nc1ccc2nn(-c3ccccc3)nc2c1	3.5	-3.8	1.0	0.9	-1.9	-11.4	.
CCOC(=O)CCCCC(=O)c1[nH]c(=O)[nH]c1CSc1nnc2c3ccccc3n(C(C)C)c2n1	3.9	0.3	-0.7	5.2	-5.7	-25.6	.
CC(C)c1cc(C(F)(F)F)n2nc(C(=O)Nc3ccc(-n4cnnn4)cc3)cc2n1	.	2.2	-0.1	-5.7	4.0	-20.4	.
Cc1cc2n(c1)CCn1c(C)ccc1-2	5.7	-3.0	8.3	-2.1	-0.1	-13.8	.
Cn1nccc1C(=O)N/N=C/c1c(O)ccc2ccccc12	.	.	.	.	98.2*	56.9	28.9*
O=C(Nc1ccc(S(=O)(=O)N2CCOCC2)cc1)c1cc(-c2cc(Cl)ccc2O)n[nH]1	.	76.6*	10.8	59.5*	36.0*	42.4	4.8
